Values after ≈ are worked out from the molar mass of the structure shown. Active and inactive are the calls of the source. No cut-off for these calls is given here. Where a SMILES comes first, the peptide text is derived from it.
Columns and labels:
[1] = Cytotoxicity against mouse NIH/3T3 cells at antibacterial MIC (Escherichia coli ATCC 25922) assessed as reduction in cell index incubated for 60 hrs; assay type: cell-based; details: nih3t3, 60 h
Escherichia coli [2] = assay: Antibacterial activity against Escherichia coli ATCC 25922 assessed as inhibition of visible bacterial growth incubated at 37 degC for 24 hrs by CLSI protocol based method; assay type: functional; details: ATCC 25922, 24 h
Procedure, shortened: (§1)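 Broth microdilution per CLSI 2012. Strains grown at 37 °C in Mueller-Hinton broth to log phase (1 × 10^8 CFU/mL). Peptide 2-fold serial dilutions, 6.25–800 μg/mL, in Mueller-Hinton broth; final inoculum 5 × 10^5 CFU/mL per well. Aerobic incubation 24 h at 37 °C. MIC is the lowest concentration with no visible growth (A600 < 0.05). Meropenem control for Gram-negatives, oxacillin for S. aureus. Triplicate, two independent experiments.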

Staphylococcus aureus = assay: Antibacterial activity against Staphylococcus aureus […] assessed as inhibition of visible bacterial growth incubated at 37 degC for 24 hrs by CLSI protocol based method; assay type: functional; procedure, shortened: as §1
Klebsiella pneumoniae = assay: Antibacterial activity against Klebsiella pneumoniae ATCC 700603 assessed as inhibition of visible bacterial growth incubated at 37 degC for 24 hrs by CLSI protocol based method; assay type: functional; details: ATCC 700603, 24 h; procedure, shortened: as §1
Salmonella enterica = assay: Antibacterial activity against Salmonella choleraesuis ATCC 14028 assessed as inhibition of visible bacterial growth incubated at 37 degC for 24 hrs by CLSI protocol based method; assay type: functional; details: ATCC 14028, 24 h
Procedure, shortened: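 Strain grown at 37 °C in Mueller-Hinton broth to log phase (1 × 10^8 CFU/mL). Broth microdilution per CLSI (2012) with 2-fold peptide dilutions in Mueller-Hinton broth, 6.25–800 μg/mL, final inoculum 5 × 10^5 CFU/mL. Incubated 24 h, 37 °C, aerobic. MIC is the lowest concentration giving absorbance below 0.05 at 600 nm. Meropenem control. Triplicate, two independent experiments.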

[3] = Toxicity in human RBC assessed as induction of hemolysis at antibacterial MIC (Escherichia coli ATCC 25922) incubated for 1 hr at 37 degC; assay type: cell-based, Erythrocyte; details: human red blood cells (RBC), read-out: Activity
Procedure, shortened: (§2)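 Human RBCs collected in EDTA (1.8 mg/mL), washed three times, resuspended in 0.85% saline, mixed with an equal volume of peptide solution (100–800 μg/mL). 1 h at 37 °C, centrifuged at 10000g for 1 min, supernatant absorbance read at 550 nm. Saline and 0.1% (v/v) Triton X as 0 and 100% controls. % hemolysis = (A peptide − A saline)/(A Triton − A saline) × 100.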

[4] = Toxicity in human RBC assessed as induction of hemolysis at 800 ug/mL incubated for 1 hr at 37 degC; assay type: cell-based, Erythrocyte; details: human red blood cells (RBC), read-out: Activity; procedure, shortened: as §2
Escherichia coli [5] = assay: Induction of morphological changes in Escherichia coli ATCC 25922 assessed as cell structural perturbation at 190 uM incubated for 24 hrs by atomic force microscopy; assay type: functional, organism-based
Escherichia coli [6] = assay: Induction of morphological changes in Escherichia coli ATCC 25922 assessed as cell cytoplasmic content release at 190 uM incubated for 24 hrs by atomic force microscopy; assay type: functional, organism-based
Escherichia coli [7] = assay: Induction of morphological changes in Escherichia coli ATCC 25922 assessed as cell shape changes release at 190 uM incubated for 24 hrs by atomic force microscopy; assay type: functional, organism-based
Escherichia coli [8] = assay: Induction of cell envelope morphological changes in Escherichia coli ATCC 25922 at 190 uM incubated for 24 hrs by atomic force microscopy; assay type: functional, organism-based
Escherichia coli [9] = assay: Induction of morphological changes in Escherichia coli ATCC 25922 assessed as reduction in number of pili at 190 uM incubated for 24 hrs by atomic force microscopy; assay type: functional, organism-based

| SMILES | Activity [1] | MIC (Escherichia coli [2]) | MIC (Staphylococcus aureus) | MIC (Klebsiella pneumoniae) | MIC (Salmonella enterica) | hemolysis at 1 h [3] | hemolysis at 1 h, 800 ug/mL [4] | Activity (Escherichia coli [5]) | Activity (Escherichia coli [6]) | Activity (Escherichia coli [7]) | Activity (Escherichia coli [8]) | Activity (Escherichia coli [9]) |
| --- | --- | --- | --- | --- | --- | --- | --- | --- | --- | --- | --- | --- |
| CC[C@H](C)[C@H](NC(=O)[C@H](CCCCN)NC(=O)CNC(=O)[C@H](CCSC)NC(=O)[C@H](C)NC(=O)[C@H](Cc1cnc[nH]1)NC(=O)[C@H](C)NC(=O)[C@@H](NC(=O)[C@H](CC(C)C)NC(=O)[C@H](CCC(N)=O)NC(=O)[C@H](CCCCN)NC(=O)CNC(=O)[C@H](C)NC(=O)[C@H](CC(=O)O)NC(=O)[C@H](CCCCN)NC(=O)[C@@H](NC(=O)[C@@H](NC(=O)[C@H](CC(=O)O)NC(=O)[C@H](Cc1ccccc1)NC(=O)[C@@H](NC(=O)CN)C(C)C)[C@@H](C)CC)[C@@H](C)CC)C(C)C)C(=O)N[C@@H](C)C(=O)N[C@@H](CCC(=O)O)C(=O)N[C@@H](CCCCN)C(=O)N[C@H](C(N)=O)C(C)C (H-GVFDIIKDAGKQLVAHAMGKIAEKV-NH2) | Non-toxic | 300 µM (≈ 791 µg/mL) | > 300 µM | > 300 µM | > 300 µM | 1.98% | 1.98% | – | – | – | – | – |
| CC[C@H](C)[C@H](NC(=O)[C@H](CCCCN)NC(=O)CNC(=O)[C@@H](NC(=O)[C@H](C)NC(=O)[C@H](Cc1cnc[nH]1)NC(=O)[C@H](C)NC(=O)[C@@H](NC(=O)[C@H](CC(C)C)NC(=O)[C@H](CCC(N)=O)NC(=O)[C@H](CCCCN)NC(=O)CNC(=O)[C@H](C)NC(=O)[C@H](CC(=O)O)NC(=O)[C@H](CCCCN)NC(=O)[C@@H](NC(=O)[C@@H](NC(=O)[C@H](CC(=O)O)NC(=O)[C@H](Cc1ccccc1)NC(=O)[C@@H](NC(=O)CN)C(C)C)[C@@H](C)CC)[C@@H](C)CC)C(C)C)[C@@H](C)O)C(=O)N[C@@H](C)C(=O)N[C@@H](CCC(=O)O)C(=O)N[C@@H](CCCCN)C(=O)N[C@H](C(N)=O)C(C)C (H-GVFDIIKDAGKQLVAHATGKIAEKV-NH2) | Non-toxic | > 310 µM | > 310 µM | > 310 µM | > 310 µM | 0% | 0% | – | – | – | – | – |
| CC[C@H](C)[C@H](NC(=O)[C@H](CCCCN)NC(=O)CNC(=O)[C@H](CCSC)NC(=O)[C@H](C)NC(=O)[C@H](Cc1cnc[nH]1)NC(=O)[C@H](C)NC(=O)[C@@H](NC(=O)[C@H](CC(C)C)NC(=O)[C@H](CCC(N)=O)NC(=O)[C@H](CCCNC(=N)N)NC(=O)CNC(=O)[C@H](C)NC(=O)[C@H](CC(=O)O)NC(=O)[C@H](CCCCN)NC(=O)[C@@H](NC(=O)[C@@H](NC(=O)[C@H](CC(=O)O)NC(=O)[C@H](Cc1ccccc1)NC(=O)[C@@H](NC(=O)CN)C(C)C)[C@@H](C)CC)[C@@H](C)CC)C(C)C)C(=O)N[C@@H](C)C(=O)N[C@@H](CCC(=O)O)C(=O)N[C@@H](CCCCN)C(=O)N[C@H](C(N)=O)C(C)C (H-GVFDIIKDAGRQLVAHAMGKIAEKV-NH2) | Non-toxic | 300 µM (≈ 800 µg/mL) | > 300 µM | > 300 µM | > 300 µM | 4.05% | 4.05% | – | – | – | – | – |
| CC[C@H](C)[C@H](NC(=O)[C@H](CC(C)C)NC(=O)[C@H](CCC(N)=O)NC(=O)[C@H](CCCCN)NC(=O)CNC(=O)[C@H](C)NC(=O)CNC(=O)[C@H](CCCCN)NC(=O)[C@@H](NC(=O)[C@@H](NC(=O)[C@H](CC(=O)O)NC(=O)[C@H](Cc1ccccc1)NC(=O)[C@@H](NC(=O)CN)C(C)C)[C@@H](C)CC)[C@@H](C)CC)C(=O)N[C@@H](C)C(=O)N[C@@H](Cc1cnc[nH]1)C(=O)N[C@@H](C)C(=O)N[C@@H](CCSC)C(=O)N[C@@H](CCC(=O)O)C(=O)N[C@@H](CCCCN)C(=O)N[C@H](C(=O)N[C@@H](C)C(=O)N[C@@H](CCC(=O)O)C(=O)N[C@@H](CCCCN)C(=O)N[C@H](C(=O)NCC(=O)N[C@@H](CC(C)C)C(=O)N[C@@H](CC(N)=O)C(=O)N[C@@H](CCCCN)C(=O)N[C@@H](CC(=O)O)C(=O)NCC(=O)N[C@@H](CC(N)=O)C(=O)O)C(C)C)[C@@H](C)CC (H-GVFDIIKGAGKQLIAHAMEKIAEKVGLNKDGN-OH) | Non-toxic | 120 µM (≈ 404 µg/mL) | > 240 µM | > 240 µM | > 240 µM | 0% | 0.69% | – | – | – | – | – |
| CC[C@H](C)[C@H](NC(=O)[C@H](CCCCN)NC(=O)CNC(=O)[C@H](CCSC)NC(=O)[C@H](C)NC(=O)[C@H](Cc1cnc[nH]1)NC(=O)[C@H](C)NC(=O)[C@@H](NC(=O)[C@H](CC(C)C)NC(=O)[C@H](CCC(N)=O)NC(=O)[C@H](CCCCN)NC(=O)CNC(=O)[C@H](C)NC(=O)CNC(=O)[C@H](CCCCN)NC(=O)[C@@H](NC(=O)[C@@H](NC(=O)[C@H](CC(=O)O)NC(=O)[C@H](Cc1ccccc1)NC(=O)[C@@H](NC(=O)CN)C(C)C)[C@@H](C)CC)[C@@H](C)CC)[C@@H](C)CC)C(=O)N[C@@H](C)C(=O)N[C@@H](CCC(=O)O)C(=O)N[C@@H](CCCCN)C(=O)N[C@H](C(N)=O)C(C)C (H-GVFDIIKGAGKQLIAHAMGKIAEKV-NH2) | Non-toxic | 80 µM (≈ 208 µg/mL) | > 310 µM | 310 µM (≈ 804 µg/mL) | 310 µM (≈ 804 µg/mL) | 0.19% | 4.29% | – | – | – | – | – |
| CC[C@H](C)[C@H](NC(=O)[C@H](CCCCN)NC(=O)CNC(=O)[C@H](CCSC)NC(=O)[C@H](C)NC(=O)[C@H](Cc1cnc[nH]1)NC(=O)[C@H](C)NC(=O)[C@@H](NC(=O)[C@H](CC(C)C)NC(=O)[C@H](CCC(N)=O)NC(=O)[C@H](CCCCN)NC(=O)CNC(=O)[C@H](C)NC(=O)CNC(=O)[C@H](CCCCN)NC(=O)[C@@H](NC(=O)[C@@H](NC(=O)[C@H](CC(=O)O)NC(=O)[C@H](Cc1ccccc1)NC(=O)[C@@H](NC(=O)CN)C(C)C)[C@@H](C)CC)[C@@H](C)CC)[C@@H](C)CC)C(=O)N[C@@H](C)C(=O)N[C@@H](CCC(=O)O)C(=O)N[C@@H](CCCCN)C(=O)N[C@H](C(=O)NCC(=O)N[C@@H](CC(C)C)C(=O)N[C@@H](CC(N)=O)C(=O)N[C@@H](CCCCN)C(=O)N[C@@H](CC(=O)O)C(=O)NCC(=O)N[C@@H](CC(N)=O)C(=O)O)C(C)C (H-GVFDIIKGAGKQLIAHAMGKIAEKVGLNKDGN-OH) | Non-toxic | 60 µM (≈ 198 µg/mL) | 240 µM (≈ 791 µg/mL) | > 240 µM | 240 µM (≈ 791 µg/mL) | 0.06% | 13.7% | Active | Active | Active | Active | Active |
| CC[C@H](C)[C@H](NC(=O)[C@H](CCCCN)NC(=O)CNC(=O)[C@H](CCSC)NC(=O)[C@H](C)NC(=O)[C@H](CCCNC(=N)N)NC(=O)[C@H](C)NC(=O)[C@@H](NC(=O)[C@H](CC(C)C)NC(=O)[C@H](CCC(N)=O)NC(=O)[C@H](CCCCN)NC(=O)CNC(=O)[C@H](C)NC(=O)CNC(=O)[C@H](CCCCN)NC(=O)[C@@H](NC(=O)[C@@H](NC(=O)[C@H](CC(=O)O)NC(=O)[C@H](Cc1ccccc1)NC(=O)[C@@H](NC(=O)CN)C(C)C)[C@@H](C)CC)[C@@H](C)CC)[C@@H](C)CC)C(=O)N[C@@H](C)C(=O)N[C@@H](CCC(=O)O)C(=O)N[C@@H](CCCCN)C(=O)N[C@H](C(=O)NCC(=O)N[C@@H](CC(C)C)C(=O)N[C@@H](CC(N)=O)C(=O)N[C@@H](CCCCN)C(=O)N[C@@H](CC(=O)O)C(=O)NCC(=O)N[C@@H](CC(N)=O)C(=O)O)C(C)C (H-GVFDIIKGAGKQLIARAMGKIAEKVGLNKDGN-OH) | Non-toxic | 60 µM (≈ 199 µg/mL) | 240 µM (≈ 795 µg/mL) | 240 µM (≈ 795 µg/mL) | 240 µM (≈ 795 µg/mL) | 0% | 8.09% | – | – | – | – | – |
| CC[C@H](C)[C@H](NC(=O)[C@H](C)NC(=O)[C@H](Cc1cnc[nH]1)NC(=O)[C@H](C)NC(=O)[C@@H](NC(=O)[C@H](CC(C)C)NC(=O)[C@H](CC(=O)O)NC(=O)[C@H](CCCCN)NC(=O)CNC(=O)[C@H](C)NC(=O)CNC(=O)[C@H](CCCCN)NC(=O)[C@@H](NC(=O)[C@@H](NC(=O)[C@H](CC(=O)O)NC(=O)[C@@H](NC(=O)[C@@H](NC(=O)CN)C(C)C)[C@@H](C)CC)[C@@H](C)CC)[C@@H](C)CC)[C@@H](C)CC)C(=O)NCC(=O)N[C@@H](CCCCN)C(=O)N[C@@H](CC(C)C)C(=O)N[C@@H](C)C(=O)N[C@@H](CCC(=O)O)C(=O)N[C@@H](CCCCN)C(=O)N[C@H](C(N)=O)C(C)C (H-GVIDIIKGAGKDLIAHAIGKLAEKV-NH2) | Non-toxic | 320 µM (≈ 809 µg/mL) | > 320 µM | > 320 µM | > 320 µM | 0.69% | 0.69% | – | – | – | – | – |

From ChEMBL document CHEMBL3588805, “Characterization and Biological Activities of Ocellatin Peptides from the Skin Secretion of the Frog Leptodactylus pustulatus” (J Nat Prod, 2015)
